Active and inactive are the calls of the source. No cut-off for these calls is given here.
Legend:
Staphylococcus aureus [1] = experiment: In vivo anti-virulence activity against Staphylococcus aureus Newman infected in BALB/c mouse model assessed as reduction in bacterial load in heart at 0.4 mg bid for 3.5 days administered orally 6 hrs post infection by serial dilution method relative to vancomycin; type: functional; parameters: scale not given: the % may be the effect or the level left
In short: (§1)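 Mice got 3.1 × 10^7 CFU S. aureus Newman by retro-orbital injection. Oral compound was given b.i.d. for 3.5 d, starting 6 h after infection. […] Log10 CFU was counted per kidney and per heart.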

[2] = target: T1, 4,4'-diapophytoene desaturase (4,4'-diaponeurosporene-forming) (Staphylococcus aureus (strain Mu50 / ATCC 700699)) (UniProt Q99R76); details: Staphylococcus aureus subsp. aureus Mu50; 1 uM
T1 sequence (whole entry): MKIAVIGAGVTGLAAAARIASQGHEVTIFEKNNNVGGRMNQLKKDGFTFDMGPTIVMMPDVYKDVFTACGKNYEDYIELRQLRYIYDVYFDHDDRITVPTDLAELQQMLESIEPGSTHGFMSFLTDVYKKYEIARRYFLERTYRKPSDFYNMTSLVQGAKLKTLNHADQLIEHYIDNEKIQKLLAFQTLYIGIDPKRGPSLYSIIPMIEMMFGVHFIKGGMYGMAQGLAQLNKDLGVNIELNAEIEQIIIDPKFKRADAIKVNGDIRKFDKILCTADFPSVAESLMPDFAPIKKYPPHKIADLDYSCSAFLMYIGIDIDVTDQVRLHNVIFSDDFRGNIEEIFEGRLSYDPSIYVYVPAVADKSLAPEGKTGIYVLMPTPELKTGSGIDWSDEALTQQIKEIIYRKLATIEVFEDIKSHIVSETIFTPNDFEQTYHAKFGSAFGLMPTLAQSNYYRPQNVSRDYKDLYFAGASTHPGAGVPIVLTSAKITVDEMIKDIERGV

Staphylococcus aureus [3] = experiment: In vivo anti-virulence activity against Staphylococcus aureus NRS271 infected in BALB/c mouse model assessed as reduction in bacterial load in kidney at 0.2 mg bid for 3.5 days administered orally 6 hrs post infection by serial dilution method relative to control; type: functional, organism-based
In short: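 Mice were infected by retro-orbital injection with Mu50 (4.6 × 10^9 CFU) or NRS271 (3.5 × 10^8 CFU). Oral compound was given b.i.d. for 3.5 d, starting 6 h after infection. Log10 CFU was counted per kidney and per heart.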

[4] = Tmax in Sprague-Dawley rat at 5 mg/kg, iv administered as single dose by LC-MS/MS analysis; type: ADME, organism-based; details: in vivo
Staphylococcus aureus [5] = experiment: In vivo anti-virulence activity against methicillin-resistant Staphylococcus aureus XN108 infected in BALB/c mouse model assessed as reduction in bacterial load in kidney at 0.1 mg bid for 3.5 days administered intraperitoneally 6 hrs post infection by serial dilution method relative to linezolid; type: functional, organism-based
In short: (§2)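 Mice infected retro-orbitally with S. aureus NF65Y (3.5 × 10^8 CFU) or XN108 (2.1 × 10^8 CFU). Test compound given i.p. b.i.d. starting 6 h post-infection. […] Log10 CFU per kidney and heart counted. Two-tailed Mann−Whitney test.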

Rattus norvegicus [6] = experiment: Toxicity in Sprague-Dawley rat at 60 to 1000 mg/kg, po administered as single dose assessed as changes in water consumption measured during 2 weeks post administration; type: organism-based; details: in vivo, 336 h
In short: (§3)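 Rats, 30 in total, randomised into three groups. Each received a single oral dose of 60, 250 or 1000 mg/kg on day 1. Poisoning symptoms, mortality, behaviour, water and food consumption and body weight monitored immediately and over 2 weeks.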

Staphylococcus aureus [7] = experiment: In vivo anti-virulence activity against methicillin-resistant Staphylococcus aureus LRSA202 infected in BALB/c mouse model assessed as reduction in bacterial load in heart at 0.1 mg bid for 3.5 days administered intraperitoneally 6 hrs post infection by serial dilution method relative to control; type: functional, organism-based
In short: (§4)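 Mice were infected by retro-orbital injection with LRSA56 (5.0 × 10^7 CFU) or LRSA202 (7.0 × 10^7 CFU). Compound was given intraperitoneally 6 h after infection. […] Log10 CFU was counted in kidneys and hearts, with groups compared by two-tailed Mann-Whitney test.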

Staphylococcus aureus [8] = experiment: In vivo anti-virulence activity against Staphylococcus aureus Newman infected in BALB/c mouse model assessed as reduction in bacterial load in heart at 0.2 mg bid for 3.5 days administered orally 6 hrs post infection by serial dilution method relative to vancomycin; type: functional; parameters: scale not given: the % may be the effect or the level left; in short: as §1
[9] = Oral bioavailability in mouse at 10 mg/kg administered as single dose by LC-MS/MS analysis; type: ADME, organism-based; details: in vivo
Staphylococcus aureus [10] = experiment: In vivo anti-virulence activity against Staphylococcus aureus Newman infected in BALB/c mouse model assessed as reduction in bacterial load in kidney at 0.1 mg bid for 3.5 days administered orally 6 hrs post infection by serial dilution method relative to control; type: functional; parameters: scale not given: the % may be the effect or the level left; in short: as §1
[11] = AUC (0 to infinity) in Sprague-Dawley rat at 10 mg/kg, ip administered as single dose by LC-MS/MS analysis; type: ADME, organism-based; parameters: dose 10 mg/kg, time infinity, route intraperitoneal; details: in vivo
Staphylococcus aureus [12] = experiment: In vivo anti-virulence activity against methicillin-resistant Staphylococcus aureus XN108 infected in BALB/c mouse model assessed as reduction in bacterial load in kidney at 0.1 mg bid for 3.5 days administered intraperitoneally 6 hrs post infection by serial dilution method relative to vancomycin; type: functional, organism-based; in short: as §2
Staphylococcus aureus [13] = experiment: In vivo anti-virulence activity against methicillin-resistant Staphylococcus aureus LRSA56 infected in BALB/c mouse model assessed as reduction in bacterial load in kidney at 0.1 mg bid for 3.5 days administered intraperitoneally 6 hrs post infection by serial dilution method relative to control; type: functional; parameters: scale not given: the % may be the effect or the level left; in short: as §4
[14] = Inhibition of CrtN in methicillin-resistant Staphylococcus aureus HS663 assessed as reduction in staphyloxanthin levels after 48 hrs by spectrophotometric method-based pigment inhibition assay
Staphylococcus aureus [15] = experiment: In vivo anti-virulence activity against methicillin-resistant Staphylococcus aureus Mu50 infected in BALB/c mouse model assessed as reduction in bacterial load in kidneys at 0.05 mg bid for 3.5 days administered intraperitoneally 6 hrs post infection by serial dilution method; type: functional; parameters: scale not given: the % may be the effect or the level left
Staphylococcus aureus [16] = experiment: In vivo anti-virulence activity against methicillin-resistant Staphylococcus aureus NF65Y infected in BALB/c mouse model assessed as reduction in bacterial load in kidney at 0.1 mg bid for 3.5 days administered intraperitoneally 6 hrs post infection by serial dilution method relative to vancomycin; type: functional, organism-based; in short: as §2
Staphylococcus aureus [17] = experiment: In vivo anti-virulence activity against methicillin-resistant Staphylococcus aureus XN108 infected in BALB/c mouse model assessed as reduction in bacterial load in heart at 0.1 mg bid for 3.5 days administered intraperitoneally 6 hrs post infection by serial dilution method relative to linezolid; type: functional, organism-based; in short: as §2
Rattus norvegicus [18] = experiment: Toxicity in Sprague-Dawley rat at 60 to 1000 mg/kg, po administered as single dose assessed as changes in body weight measured during 2 weeks post administration; type: organism-based; details: in vivo, 336 h; in short: as §3
[19] = AUC (0 to 24 hrs) in mouse at 10 mg/kg, po administered as single dose by LC-MS/MS analysis; type: ADME, organism-based; parameters: time < 24 hr, dose 10 mg/kg, route oral; details: in vivo
[20] = Inhibition of CrtN in methicillin-resistant Staphylococcus aureus NF65Y assessed as reduction in staphyloxanthin levels after 48 hrs by spectrophotometric method-based pigment inhibition assay
[21] = Tmax in mouse at 2 mg/kg, iv administered as single dose by LC-MS/MS analysis; type: ADME, organism-based; details: in vivo

CN(C/C=C/c1ccc(-c2ccccc2)cc1)Cc1coc2ccccc12.Cl
Activity (Staphylococcus aureus [1]): >55.3% | Survival [2]: 2.7% | Activity (Staphylococcus aureus [3]): Active | Tmax [4]: 4.8 min | Activity (Staphylococcus aureus [5]): Active | Activity (Rattus norvegicus [6]): Non-Toxic | Activity (Staphylococcus aureus [7]): Active | Activity (Staphylococcus aureus [8]): >55.3% | bioavailability [9]: 83.8% | Activity (Staphylococcus aureus [10]): 90% | AUC(0-inf) [11]: 1090 µg·h/mL | Activity (Staphylococcus aureus [12]): Active | Activity (Staphylococcus aureus [13]): >83% | IC50 [14]: 0.02 nM | Activity (Staphylococcus aureus [15]): >91.8% | Activity (Staphylococcus aureus [16]): Active | Activity (Staphylococcus aureus [17]): Active | Activity (Rattus norvegicus [18]): Non-Toxic | AUC(0-t) at 24 h [19]: 4.53 µg·h/mL | IC50 [20]: 1 nM | Tmax [21]: 4.8 min

From ChEMBL document CHEMBL4024779, “Novel Terminal Bipheny-Based Diapophytoene Desaturases (CrtN) Inhibitors as Anti-MRSA/VISR/LRSA Agents with Reduced hERG Activity” (J Med Chem, 2018)
